In ChEMBL document CHEMBL1123454, “New alpha-methylene gamma-lactone derivatives of substituted nucleic acid bases as potential anticancer agents” (1986) one finds Average survival days, T/C and EC50 data, which are given here for eleven compounds.

Values after ≈ are worked out from the molar mass of the structure shown.

Assay [1] relates to Mus musculus. Nature of the assay: Average survival days was measured by administrating the compound to Ehrlich ascites carcinoma (EAC) in swiss mice at 25 mg/kg dose. Type of assay: functional. The method in brief:
(§1)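 Swiss male mice (18–20 g) inoculated ip on day 0 with 1×10^6 EAC cells diluted in normal saline. Daily ip treatment began 24 h later for 7 days, compound homogenized in saline with 2% Tween-80, dose volume ≤0.01 mL/g; vehicle controls. Six mice per dose, one control group per six groups. Deaths counted daily; median survival times, T/C.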

Assay [2] has as its system Mus musculus. The experiment in a line: Average survival days was measured by administrating the compound to Ehrlich ascites carcinoma(EAC) in swiss mice at 12 mg/kg dose. Type of assay: functional. The method in brief: as §1
Assay [3] has as its system Mus musculus. Nature of the assay: Compound was tested in vivo for antitumor activity at 12 mg/kg dose. Type of assay: functional. An outline of the steps: (§2)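 Swiss male mice (18–20 g) inoculated ip on day 0 with 1×10^6 Ehrlich ascites carcinoma cells in 0.2 mL saline. Starting 24 h later, ip dosing once daily for 7 days; compound homogenized in saline with 2% Tween-80, at most 0.01 mL/g. Controls received vehicle alone. Six mice per dose, one control group per six groups. Deaths counted daily; median survival times expressed as T/C.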

For assay [4], the system named is Mus musculus. The experiment in a line: Compound was tested in vivo for antitumor activity at 25 mg/kg dose. It counts as functional. An outline of the steps: as §2
Assay [5] in a line: In vitro concentration required to reduce the growth rate of KB cells in culture by 50%. It counts as functional. To be noted: Homo sapiens, read-out: ED50 (the source's name). The method in brief: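 Cytotoxicity screened at the National Cancer Institute by its standard protocol against murine P-388 lymphocytic leukemia (PS) and human nasopharyngeal carcinoma KB cells in culture. ED50 (μg/mL) is the concentration that halves the growth rate relative to control cultures.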

For another assay, the system named is PS. The experiment in a line: In vitro concentration required to reduce the growth rate of PS cells in culture by 50%. As to conditions: Mus musculus, read-out: ED50 (the source's name).
For assay [6], the system named is Mus musculus. Nature of the assay: Average survival days was measured by administrating the compound to Ehrlich ascites carcinoma (EAC) in swiss mice at 12 mg/kg dose. It counts as functional. The method in brief:
as §1

Regarding `C=C1CC(CC)(CCn2cc(F)c(=O)[nH]c2=O)OC1=O` (stereo not given), the results for the Average survival days in the assay on Mus musculus [1] and in the assay with Mus musculus [2] were 19.5 and 23, respectively. Moreover, the T/C with Mus musculus [3] was determined as 148; in the assay on Mus musculus [4], 126.

`C=C1CC(CC)(CCn2cc(C)c(=O)[nH]c2=O)OC1=O` (stereo not given): the Average survival days in the assay on Mus musculus [1] turned out to be 25.5; in the assay on Mus musculus [2], 24.5. Besides, the figures for the T/C in the assay on Mus musculus [3] and in the assay on Mus musculus [4] were 163 and 170, respectively.

For the compound `C=C1CC(CC)(CCn2cnc3c(S)ncnc32)OC1=O` (stereo not given), the Average survival days in the assay with Mus musculus [1] is reported as 17.5; in the assay with Mus musculus [2], 18. Further, the T/C was 116 in the assay on Mus musculus [3] and 113 in the assay on Mus musculus [4].

For `C=C1CC(C)(Cn2cnc3c(Cl)ncnc32)OC1=O` (stereo not given), the EC50 in assay [5] turned out to be 1.5 µg/mL (≈ 5.38 µM); in the assay on PS it was 0.17 µg/mL (≈ 0.61 µM). For the same compound, the Average survival days came out at 24 with Mus musculus [1] and 20 in the assay with Mus musculus [2]. The T/C with Mus musculus [3] was determined as 133; in the assay with Mus musculus [4], 160.

In the case of `C=C1CC(CC)(CCn2ccc(=O)[nH]c2=O)OC1=O` (stereo not given), the EC50 in assay [5] amounted to 2.8 µg/mL (≈ 10.6 µM); with PS it was 0.35 µg/mL (≈ 1.32 µM). The figures for the Average survival days in the assay on Mus musculus [1] and with Mus musculus [6] were 19.5 and 20, respectively. Moreover, the T/C in the assay on Mus musculus [3] came to 129; with Mus musculus [4] it was 126.

Turning to `C=C1CC(C)(Cn2cnc3c(S)ncnc32)OC1=O` (stereo not given), the EC50 (in assay [5]; in the assay on PS) was more than 10 µg/mL throughout. Besides, the Average survival days turned out to be 18.5 in the assay with Mus musculus [1] and 16 in the assay with Mus musculus [2]. Besides, the T/C was found to be 107 in the assay on Mus musculus [3] and 123 in the assay with Mus musculus [4].

Take `C=C1CC(C)(Cn2cnc3c(O)ncnc32)OC1=O` (stereo not given): the Average survival days in the assay with Mus musculus [1] came out at 16.5; in the assay with Mus musculus [2], 16. Besides, the T/C in the assay with Mus musculus [3] came to 107; with Mus musculus [4] it was 110.

Take `C=C1CC(CC)(CCn2cnc3c(Cl)ncnc32)OC1=O` (stereo not given): the EC50 in assay [5] was found to be 2.6 µg/mL (≈ 8.48 µM); in the assay with PS, 0.25 µg/mL (≈ 0.815 µM). In addition, the figures for the Average survival days with Mus musculus [1] and in the assay with Mus musculus [2] were 25 and 19.5, respectively. The results for the T/C in the assay on Mus musculus [3] and in the assay with Mus musculus [4] were 126 and 161, respectively.

As to `C=C1CC(CC)(CCn2cc(F)c(=O)n(CCC3(CC)CC(=C)C(=O)O3)c2=O)OC1=O` (stereo not given), the Average survival days in the assay on Mus musculus [1] worked out at 21; in the assay with Mus musculus [2] it was 23.5. Also, the T/C in the assay with Mus musculus [3] came out at 138; with Mus musculus [4], 123.

Consider `C=C1CC(CC)(CCn2cnc3c(O)ncnc32)OC1=O` (stereo not given), for which the Average survival days worked out at 17 in the assay on Mus musculus [1] and 17.5 in the assay on Mus musculus [2]. Besides, the T/C with Mus musculus [3] is given as 113; in the assay with Mus musculus [4] it was 109.

`O=c1[nH]cc(F)c(=O)[nH]1` [FLUOROURACIL] came in with an Average survival days with Mus musculus [1] of 33. Further, the T/C in the assay on Mus musculus [4] was 220.
